Experimental data reported in ChEMBL document CHEMBL3045596, “Synthesis and herbicidal activity of 12-(aryloxyacyloxyimino)-1,15-pentadecanlactone derivatives” (J Agric Food Chem, 2009).
In brackets after ≈: the same amount, converted by molar mass.

The molecules below were run on Triticum aestivum (assay: Herbicidal activity against Triticum aestivum L. (wheat) assessed as plant dead at 25 to 32 degC measured after 7 days). Details: 168 h.
Format: functional, organism-based
Summary of the method: (§1)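 Seedlings grown at 25-32 °C for about 7 days, then thinned to thirty plants per cup at the two-leaf stage. Emulsion (1 mL per cup) applied by Potter spray tower, after which plants were kept at 25-32 °C. Three replicates per concentration.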

| SMILES | EC50 [µg/mL] |
| --- | --- |
| O=C1CCCCCCCCCCC(=NOC(=O)COc2ccc(Cl)cc2Cl)CCCO1 | 38.4 (≈ 81.3 µM) |

The molecules below were run on Amaranthus tricolor (assay: Herbicidal activity against Amaranthus tricolor assessed as plant dead at 25 to 32 degC measured after 7 days). Details: 168 h.
Format: functional, organism-based
Summary of the method: as §1

| SMILES | EC50 [µg/mL] |
| --- | --- |
| CC(Oc1ccccc1)C(=O)ON=C1CCCCCCCCCCC(=O)OCCC1 (stereo unspecified) | 22.4 (≈ 53.6 µM) |
| Cc1cc(Cl)ccc1OCC(=O)O/N=C1/CCCCCCCCCCC(=O)OCCC1 | 18.2 (≈ 40.3 µM) |
| O=C(O)COc1ccc(Cl)cc1Cl [2,4-DICHLOROPHENOXYACETIC ACID] | 117 (≈ 531 µM) |
| Cc1ccc(OCC(=O)ON=C2CCCCCCCCCCC(=O)OCCC2)cc1C | 55.4 (≈ 128 µM) |
| O=C1CCCCCCCCCCC(=NOC(=O)COc2ccc(Cl)cc2Cl)CCCO1 | 7.7 (≈ 16.3 µM) |
| Cc1ccc(OC(C)(C)C(=O)ON=C2CCCCCCCCCCC(=O)OCCC2)cc1 | 55.4 (≈ 124 µM) |
| CC(Oc1ccc(Cl)cc1)C(=O)ON=C1CCCCCCCCCCC(=O)OCCC1 (stereo unspecified) | 17.8 (≈ 39.4 µM) |
| O=C1CCCCCCCCCCC(=NOC(=O)COc2ccc(Cl)cc2)CCCO1 | 18.2 (≈ 41.6 µM) |
| Cc1ccc(OCC(=O)ON=C2CCCCCCCCCCC(=O)OCCC2)cc1 | 55.4 (≈ 133 µM) |
| Cc1cccc(OCC(=O)ON=C2CCCCCCCCCCC(=O)OCCC2)c1C | 52.4 (≈ 121 µM) |
| CC1CCC(=NOC(=O)COc2ccc(Cl)cc2Cl)CCCCCCCCCCC(=O)O1 (stereo unspecified) | 8.2 (≈ 16.9 µM) |
| Cc1cc(OC(C)(C)C(=O)ON=C2CCCCCCCCCCC(=O)OCCC2)ccc1Cl | 50.1 (≈ 104 µM) |
| CC1CCC(=NOC(=O)COc2ccc(Br)cc2Cl)CCCCCCCCCCC(=O)O1 (stereo unspecified) | 14.4 (≈ 27.1 µM) |
| O=C1CCCCCCCCCC/C(=N/OC(=O)COc2ccc(Br)cc2Cl)CCCO1 | 14.7 (≈ 28.4 µM) |
| O=C1CCCCCCCCCCC(=NOC(=O)COc2ccc(Br)cc2Cl)CCCO1 | 16.9 (≈ 32.7 µM) |
| CC(Oc1ccccc1Cl)C(=O)ON=C1CCCCCCCCCCC(=O)OCCC1 (stereo unspecified) | 18 (≈ 39.8 µM) |
| COc1ccc(OCC(=O)ON=C2CCCCCCCCCCC(=O)OCCC2)cc1 | 48.8 (≈ 113 µM) |
| Cc1ccccc1OCC(=O)ON=C1CCCCCCCCCCC(=O)OCCC1 | 117 (≈ 281 µM) |
| O=C1CCCCCCCCCC/C(=N\OC(=O)COc2ccc(Br)cc2Cl)CCCO1 | 14.4 (≈ 27.9 µM) |
| Cc1cc(OCC(=O)ON=C2CCCCCCCCCCC(=O)OC(C)CC2)ccc1Cl (stereo unspecified) | 3.4 (≈ 7.3 µM) |

| SMILES | EC50 [µg/mL] |
| --- | --- |
| O=C1CCCCCCCCCC/C(=N/OC(=O)COc2ccc(Cl)cc2)CCCO1 | 16.3 (≈ 37.2 µM) |
| O=C1CCCCCCCCCCC(=NOC(=O)COc2cccc([N+](=O)[O-])c2)CCCO1 | 80.9 (≈ 180 µM) |
| Cc1cc(OC(C)C(=O)ON=C2CCCCCCCCCCC(=O)OCCC2)ccc1Cl (stereo unspecified) | 9.5 (≈ 20.4 µM) |
| O=C1CCCCCCCCCCC(=NOC(=O)COc2cccc(Cl)c2)CCCO1 | 23.8 (≈ 54.3 µM) |
| CC(Oc1ccc(Cl)cc1Cl)C(=O)ON=C1CCCCCCCCCCC(=O)OCCC1 (stereo unspecified) | 13.5 (≈ 27.8 µM) |
| Cc1cc(Cl)ccc1OCC(=O)ON=C1CCCCCCCCCCC(=O)OC(C)CC1 (stereo unspecified) | 8 (≈ 17.2 µM) |
| CC(C)(Oc1ccc(Cl)cc1)C(=O)ON=C1CCCCCCCCCCC(=O)OCCC1 | 46.5 (≈ 99.8 µM) |
| Cc1cccc(OC(C)C(=O)ON=C2CCCCCCCCCCC(=O)OCCC2)c1C (stereo unspecified) | 49.6 (≈ 111 µM) |
| CC(Oc1cccc(Cl)c1)C(=O)ON=C1CCCCCCCCCCC(=O)OCCC1 (stereo unspecified) | 25.1 (≈ 55.5 µM) |
| CC1CCC(=NOC(=O)C(C)Oc2ccc(Cl)cc2)CCCCCCCCCCC(=O)O1 (stereo unspecified) | 4.8 (≈ 10.3 µM) |
| O=C1CCCCCCCCCC/C(=N\OC(=O)COc2ccc(Cl)cc2)CCCO1 | 15.7 (≈ 35.8 µM) |
| O=C1CCCCCCCCCCC(=NOC(=O)COc2ccccc2Cl)CCCO1 | 30.6 (≈ 69.9 µM) |
| O=C1CCCCCCCCCCC(=NOC(=O)COc2ccccc2)CCCO1 | 73.2 (≈ 181 µM) |
| CC(C)(Oc1ccccc1)C(=O)ON=C1CCCCCCCCCCC(=O)OCCC1 | 34.6 (≈ 80.2 µM) |
| CC1CCC(=NOC(=O)COc2ccc(Cl)cc2)CCCCCCCCCCC(=O)O1 (stereo unspecified) | 12.4 (≈ 27.4 µM) |
| Cc1cc(Cl)ccc1OCC(=O)ON=C1CCCCCCCCCCC(=O)OCCC1 | 19.6 (≈ 43.4 µM) |
| Cc1ccc(OC(C)C(=O)ON=C2CCCCCCCCCCC(=O)OCCC2)cc1 (stereo unspecified) | 35.9 (≈ 83.2 µM) |
| COC(=O)c1ccccc1S(=O)(=O)NC(=O)N(C)c1nc(C)nc(OC)n1 [TRIBENURON METHYL] | 22.4 (≈ 56.7 µM) |
| Cc1cc(Cl)ccc1OCC(=O)O/N=C1\CCCCCCCCCCC(=O)OCCC1 | 18.3 (≈ 40.5 µM) |

The molecules below were run on Cucumis sativus (assay: Herbicidal activity against Cucumis sativus (cucumber) assessed as plant dead at 25 to 32 degC measured after 7 days). Details: 168 h.
Format: functional, organism-based
Summary of the method: as §1

| SMILES | EC50 [µg/mL] |
| --- | --- |
| O=C1CCCCCCCCCCC(=NOC(=O)COc2ccc(Cl)cc2Cl)CCCO1 | 1.5 (≈ 3.18 µM) |

What follows are molecules tested on Zea mays (assay: Herbicidal activity against Zea mays (maize) assessed as plant dead at 25 to 32 degC measured after 7 days). Details: 168 h.
Format: functional, organism-based
Summary of the method: as §1

| SMILES | EC50 [µg/mL] |
| --- | --- |
| O=C1CCCCCCCCCCC(=NOC(=O)COc2ccc(Cl)cc2Cl)CCCO1 | 0.3 (≈ 0.635 µM) |

These molecules were tested on Lolium arundinaceum (assay: Herbicidal activity against Festuca arundinacea assessed as plant dead at 25 to 32 degC measured after 7 days). Details: L., 168 h.
Format: functional, organism-based
Summary of the method: as §1

| SMILES | EC50 [µg/mL] |
| --- | --- |
| O=C1CCCCCCCCCCC(=NOC(=O)COc2ccc(Cl)cc2Cl)CCCO1 | 50.2 (≈ 106 µM) |

These molecules were tested on Vigna radiata var. radiata (assay: Herbicidal activity against Vigna radiata var. radiata assessed as plant dead at 25 to 32 degC measured after 7 days). Details: 168 h.
Format: functional, organism-based
Summary of the method: as §1

| SMILES | EC50 [µg/mL] |
| --- | --- |
| O=C1CCCCCCCCCCC(=NOC(=O)COc2ccc(Cl)cc2Cl)CCCO1 | 2.8 (≈ 5.93 µM) |

The molecules below were run on Glycine max (assay: Herbicidal activity against Glycine max (soybean) assessed as plant dead at 25 to 32 degC measured after 7 days). Details: 168 h.
Format: functional, organism-based
Summary of the method: as §1

| SMILES | EC50 [µg/mL] |
| --- | --- |
| O=C1CCCCCCCCCCC(=NOC(=O)COc2ccc(Cl)cc2Cl)CCCO1 | 14.4 (≈ 30.5 µM) |

The molecules below were run on Oryza sativa (assay: Herbicidal activity against Oryza sativa (rice) assessed as plant dead at 25 to 32 degC measured after 7 days). Details: 168 h.
Format: functional, organism-based
Summary of the method: as §1

| SMILES | EC50 [µg/mL] |
| --- | --- |
| O=C1CCCCCCCCCCC(=NOC(=O)COc2ccc(Cl)cc2Cl)CCCO1 | 2.5 (≈ 5.29 µM) |
